Consider five molecules from ChEMBL document CHEMBL1132158, “4-[[2-(1-Methyl-2-pyrrolidinyl)ethyl]thio]phenol hydrochloride (SIB-1553A): a novel cognitive enhancer with selectivity for neuronal nicotinic acetylcholine receptors” (J Med Chem, 1999).

Common to all, as to assay type: functional
The species named for assay [1] is Rattus norvegicus. Put plainly: In vitro efficacy to stimulate the release of [3H]dopamine from rat striatal slices. The gist of the method: (§1)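 Release of [3H]DA (striatum) or [3H]NE (hippocampus, prefrontal cortex) from rat brain slice preparations stimulated by test compound at 300 μM. […] Mean ± SD of 3–6 experiments.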
The species named for assay [2] is Rattus norvegicus. Put plainly: In vitro efficacy to stimulate [3H]NE in rat hippocampus. The gist of the method:
as §1

For assay [3], the species on record is Rattus norvegicus. Put plainly: In vitro efficacy to stimulate [3H]NE in rat prefrontal cortex membrane slice. Summed up: as §1
For assay [4], the system named is Rattus norvegicus. Put plainly: Acetylcholine release data in […] rats when compound was administered subcutaneously at dose of 40 mg/kg. To be noted: route subcutaneous. The gist of the method:
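In vivo acetylcholine release from hippocampus of freely moving Sprague–Dawley rats after subcutaneous dosing. […] Mean ± SEM of 2–6 independent experiments, compared against saline control by two-way repeated measures ANOVA with Student–Newman–Keuls post-hoc test.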

Assay [5] has as its system Rattus norvegicus. Put plainly: Acetylcholine release data in […] rats when compound was administered subcutaneously at dose of 40(mg/Kg).
The species entered for assay [6] is Rattus norvegicus. Put plainly: In vitro efficacy to stimulate [3H]-dopamine from brain slice preparations. Summed up:
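Striatal brain slices stimulated with test compound at 300 μM; [3H]dopamine release measured. […] Mean ± SD of 3–6 experiments.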

For `CN1CCC[C@H]1CCSc1ccc(O)cc1`, the Efficacy in the assay filed under Rattus norvegicus [1] turned out to be 4.3; in the assay listed under Rattus norvegicus [2] it was 0.3; in the assay listed under Rattus norvegicus [3], 0.35. This molecule registered an Activity with Rattus norvegicus [4] of 13.
Consider `CN1CCCC1CCSc1ccc(O)cc1` (configuration not stated), for which the Efficacy was 6.5 in the assay listed under Rattus norvegicus [1], 0.2 in the assay listed under Rattus norvegicus [2] and 0.6 in the assay listed under Rattus norvegicus [3]. The molecule further showed an Activity with Rattus norvegicus [4] of 12.
For `CN1CCC[C@@H]1CCSc1ccc(O)cc1`, the Efficacy in the assay listed under Rattus norvegicus [1] worked out at 4.1; in the assay listed under Rattus norvegicus [2], 0.2; in the assay filed under Rattus norvegicus [3] it was 0.3. Moreover, in the assay with Rattus norvegicus [4], the Activity stood at 10.
Molecule `CN1CCCC1CCSc1ccccc1` (configuration not stated) gave an Activity in the assay with Rattus norvegicus [5] of 0.6. The molecule further came in with an Efficacy in the assay listed under Rattus norvegicus [6] of 1.5.
In the case of `CN1CCC[C@H]1c1cccnc1` [NICOTINE], the Efficacy in the assay filed under Rattus norvegicus [1], in the assay listed under Rattus norvegicus [2] and in the assay filed under Rattus norvegicus [3] was 1 throughout.
